Source: PubChem
TRPC6 inhibitor: mouse TRPC6 channel inhibitors, primary screen, cell-based, HEK293, membrane potential dye; Short transient receptor potential channel 6 (Mus musculus), Q61143; ACh-evoked depolarization; hits give low values; B-score at 10 µM; hit rate 1.1% among 310,000; AID 2553, 2010;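 active means B-score under library mean minus 3 SD, initial fluorescence not abnormally high, positive integrated signal ratio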;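 further: B-score derived from integrated fluorescence ratio over the kinetic read; more negative B-score means stronger inhibition of depolarization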
TRPC4 agonist: activators of mouse TRPC4 channel, primary screen, Fluo4 calcium, HEK293 TRPC4beta/mu-opioid cells | hit rate 0.49% among 310,000 | Fluo4 calcium fluorescence; hits give high values | Short transient receptor potential channel 4 (Mus musculus), Q9QUQ5 | B-score at 10 µM | AID 2237, 2010;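 active means B-score above 5 SD of library B-scores, and initial fluorescence ratio not above library mean plus 5 SD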;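 further: positive B-score marks a calcium rise read as TRPC4 activation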
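Incubation: 45 min room-temperature Fluo4 loading, 110 s read / System: HEK293 cells stably co-expressing mouse TRPC4beta and mu-opioid receptor / Signal: Fluo4 fluorescence, kinetic / Control set: buffer (low) and maximal DAMGO (high) / Measure: integrated baseline-normalised fluorescence ratio, converted to per-well B score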
TRPC6 act: mouse TRPC6 channel activators, primary screen, cell-based, HEK293, membrane potential dye | AID 2550, 2010 | hit rate 0.13% among 310,000 | B-score at 10 µM | Short transient receptor potential channel 6 (Mus musculus), Q61143 | HEK293-TRPC6 membrane potential dye fluorescence; hits give high values;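 active means B-score of the integrated fluorescence ratio above library mean plus 3 SD, and starting fluorescence ratio within library mean plus 5 SD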;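 further: higher score means more depolarization so channel activation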
TRPC4 block: inhibitors of mouse TRPC4 channel, primary screen, Fluo4 calcium, HEK293 TRPC4beta/mu-opioid cells. Short transient receptor potential channel 4 (Mus musculus), Q9QUQ5. DAMGO-evoked Fluo4 calcium flux; hits give low values. B-score at 10 µM. hit rate 0.39% among 300,000. AID 2247, 2010;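 active means B-score over 3 SD under the library average, no early fluorescence shift, positive overall ratio signal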
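Assay system: HEK293 cells with stable TRPC4beta plus mu-opioid receptor expression. Dosing: single dose. Measured by: Fluo4 Ca2+ flux fluorescence. Also added: DAMGO in two steps, submaximal then maximal. Read-out: B score from integrated Fluo4 fluorescence ratio.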
TRPC4 PAM: positive allosteric modulators of TRPC4, primary screen, cell-based, mouse TRPC4beta, HEK293 mu-opioid, Fluo-4 calcium; Short transient receptor potential channel 4 (Mus musculus), Q9QUQ5; DAMGO EC20, Fluo-4 Ca2+ flux; hits give high values; B-score at 10 µM; hit rate 0.42% among 310,000; AID 2227, 2009;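 active means B-score of calcium response area above 5 SD of library B-scores, with initial fluorescence ratio within 5 SD of library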;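 further: B-score of integrated fluorescence ratio over time as area under calcium response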
Starred values were filed as active, the others as inactive; i = inactive. Hits are enriched below; roughly 2.3% of the tested compounds scored in any of these assays.

SMILES | TRPC6 inhibitor | TRPC4 agonist | TRPC6 act | TRPC4 block | TRPC4 PAM
Cc1cccc(C)c1OCCCCN1CCCCC1 | i | i | i | i | i
Nc1nc2ccccc2n1CCOc1ccc(F)cc1 | i | i | i | -6* | i
O=C(c1ccc2c(c1)OCO2)C1CCCN(Cc2c(F)ccc(F)c2F)C1 (configuration not stated) | i | i | i | i | i
O=C(c1ccccc1F)N1CCN(c2ccc([N+](=O)[O-])c3ncccc23)CC1 | i | i | i | i | i
CC(C)(C)c1ccc(C(=O)NC(=S)NNC(=O)COc2ccccc2)cc1 | i | 72* | i | -6* | i
CN(C)C(=O)c1c(C(F)(F)F)nn(C)c1Cl | i | i | i | i | i
O=S(=O)(NC1CCCCC1N1CCN(c2ccccc2F)CC1)c1ccc(Cl)cc1 (configuration not stated) | i | i | i | i | 12*
COc1ccccc1N(C(=O)c1snc(C(N)=O)c1N)C(C(=O)NCc1ccccc1)c1ccc(C)o1 (configuration not stated) | i | i | i | -6* | i
CCOC(=O)c1cc(=O)n(Cc2ccccc2C)c2ccccc12 | i | i | i | i | 15*
CSc1cccc(NC(=O)C2CCN(S(=O)(=O)c3ccc4c(c3)NC(=O)CO4)CC2)c1 | i | i | i | i | i
Cc1csc(CN(C)C(=O)CC2C(=O)NCCN2Cc2ccc(Cl)c(F)c2)n1 (configuration not stated) | i | i | i | i | 12*
CCOC(=O)C1(CCOc2ccccc2)CCN(Cc2ccc(OC)cc2)CC1 | i | 94* | i | i | i
COc1ccc(-c2csc(N(CCCN(C)C)C(=O)c3ccc(C(C)(C)C)cc3)n2)cc1 | i | i | i | i | i
Cc1cc(OCC(=O)NC2CCCCC2)ccc1Cl | i | i | i | i | 27*
COC(=O)C1=C(C)N(Cc2ccccc2)C(=S)N[C@H]1c1ccccc1 | i | i | i | -6* | i
O=C(Nc1ccnn1C1CCN(C(=O)c2cccc(C(F)(F)F)c2)CC1)C1CC1 | i | i | i | i | i
CC(=O)N(c1ccc(Cl)cc1)c1cn(C(C)=O)c2ccccc12 | i | i | i | i | i
Cc1cc(OCC(O)CN)ccc1Cl (configuration not stated) | i | 143* | i | i | i
OCC1(CCCc2ccccc2)CCN(Cc2cnc(N3CCOCC3)s2)CC1 | i | 46* | i | i | i
O=C(N/N=C\c1ccc([N+](=O)[O-])s1)C1COc2ccccc2O1 (configuration not stated) | i | i | i | i | i
Cc1cc([N+](=O)[O-])ccc1NCc1ccco1 | i | i | i | -6* | i
CCOC(=O)C1(Cc2cccc(F)c2)CCN(Cc2c(C)nn(CC)c2C)CC1 | i | i | i | -6* | i
CCOC(=O)/C(C#N)=C/c1c(N2CCN(c3ccc(OC)cc3)CC2)nc2c(C)cccn2c1=O | i | i | i | i | 11*
CN(C(=O)c1ccc(OC2CCN(CCc3ccccc3)CC2)cc1)C1CCOCC1 | i | i | i | i | i
COc1ccc(C2NC(=O)CCC2[N+](=O)[O-])cc1 (configuration not stated) | i | i | i | i | i
CCN(CC)S(=O)(=O)c1ccc(NC(=O)CCC2CCCCC2)cc1 | i | i | i | i | i
COc1ccc(S(=O)(=O)NC2CC(C)(C)NC(C)(C)C2)cc1C(C)C | i | i | i | i | i
COc1ccc(Cl)cc1NC(=O)CCc1nnc2ccc(N3CCC4(CC3)OCCO4)nn12 | i | i | i | i | i
COC(=O)c1sccc1NC(=O)CSc1ccccc1NC(=O)CNC(C)C | i | i | i | -6* | i
Nc1ccc(-c2cc3ccccc3oc2=O)cc1 | i | i | i | i | i
